Common to all, as to assay type: functional
The subject of assay [1] is MCF7. The assay is described as follows: Down regulation of ZNF189 gene expression in human MCF7 cells at IC50 after 48 hrs by cDNA microarray technique relative to control.
The subject of assay [2] is HT-29. The assay is described as follows: Down regulation of HTN1 gene expression in human HT-29 cells at IC50 after 48 hrs by cDNA microarray technique relative to control. Summed up: (§1)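 Cells (8 × 10⁶) were cultured in DMEM with 10% heat-inactivated FBS at 37 °C under 5% CO₂. They were exposed for 48 h to compound at its IC₅₀, with DMSO-treated parallel cultures as controls (final DMSO ≤0.1% v/v). Total RNA was isolated by trizol/chloroform phase separation, RNeasy column cleanup and on-column DNase, then quantified by OD260/OD280. Expression was profiled by cDNA microarray relative to control.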

Assay [3] concerns MCF7. The assay is described as follows: Down regulation of PCDH20 gene expression in human MCF7 cells at IC50 after 48 hrs by cDNA microarray technique relative to control.
Assay [4] relates to HT-29. The assay is described as follows: Upregulation of GALNT10 gene expression in human HT-29 cells at IC50 after 48 hrs by cDNA microarray technique relative to control.
The subject of assay [5] is MCF7. The assay is described as follows: Upregulation of HMGCS2 gene expression in human MCF7 cells at IC50 after 48 hrs by cDNA microarray technique relative to control.
For assay [6], the system named is MCF7. The assay is described as follows: Down regulation of IL1F9 gene expression in human MCF7 cells at IC50 after 48 hrs by cDNA microarray technique relative to control. In short, it runs like this:
as §1

The subject of assay [7] is MCF7. The assay is described as follows: Upregulation of CR595826 gene expression in human MCF7 cells at IC50 after 48 hrs by cDNA microarray technique relative to control.
Assay [8] has as its system MCF7. The assay is described as follows: Down regulation of TGM4 gene expression in human MCF7 cells at IC50 after 48 hrs by cDNA microarray technique relative to control.
The subject of assay [9] is HT-29. The assay is described as follows: Down regulation of IL12RB2 gene expression in human HT-29 cells at IC50 after 48 hrs by cDNA microarray technique relative to control. In short, it runs like this:
as §1

Assay [10] deals with HT-29. The assay is described as follows: Down regulation of PARK2 gene expression in human HT-29 cells at IC50 after 48 hrs by cDNA microarray technique relative to control.
Assay [11] deals with MCF7. The assay is described as follows: Down regulation of CD72 gene expression in human MCF7 cells at IC50 after 48 hrs by cDNA microarray technique relative to control. Summed up: (§2)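 8 × 10⁶ cells exposed 48 h to compound at its IC50 concentration; total RNA isolated with trizol/chloroform and RNeasy columns including on-column DNase step; RNA quantified by OD 260/280; DMSO-treated cultures as control.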

The test system of assay [12] is MCF7. The assay is described as follows: Down regulation of THSD2 gene expression in human MCF7 cells at IC50 after 48 hrs by cDNA microarray technique relative to control.
The subject of assay [13] is HT-29. The assay is described as follows: Down regulation of COL11A1 gene expression in human HT-29 cells at IC50 after 48 hrs by cDNA microarray technique relative to control. Summed up: as §2
In assay [14] the test system is MCF7. The assay is described as follows: Down regulation of DKFZp667G2110 gene expression in human MCF7 cells at IC50 after 48 hrs by cDNA microarray technique relative to control. Summed up:
as §2

The subject of assay [15] is HT-29. The assay is described as follows: Down regulation of HAPLN3 gene expression in human HT-29 cells at IC50 after 48 hrs by cDNA microarray technique relative to control. In short, it runs like this:
as §1

Assay [16] relates to HT-29. The assay is described as follows: Down regulation of CDH4 gene expression in human HT-29 cells at IC50 after 48 hrs by cDNA microarray technique relative to control. Summed up: as §2
Assay [17] deals with HT-29. The assay is described as follows: Down regulation of PRP19 gene expression in human HT-29 cells at IC50 after 48 hrs by cDNA microarray technique relative to control.
The subject of assay [18] is MCF7. The assay is described as follows: Upregulation of OXSR1 gene expression in human MCF7 cells at IC50 after 48 hrs by cDNA microarray technique relative to control.
In assay [19] the test system is MCF7. The assay is described as follows: Upregulation of GABARAPL1 gene expression in human MCF7 cells at IC50 after 48 hrs by cDNA microarray technique relative to control.
Assay [20] relates to HT-29. The assay is described as follows: Down regulation of BENE gene expression in human HT-29 cells at IC50 after 48 hrs by cDNA microarray technique relative to control. In short, it runs like this: as §2
Assay [21] deals with HT-29. The assay is described as follows: Down regulation of HBZ gene expression in human HT-29 cells at IC50 after 48 hrs by cDNA microarray technique relative to control. In short, it runs like this:
as §1

In assay [22] the test system is HT-29. The assay is described as follows: Upregulation of KIAA0553 gene expression in human HT-29 cells at IC50 after 48 hrs by cDNA microarray technique relative to control.
In assay [23] the test system is HT-29. The assay is described as follows: Down regulation of HKE2 gene expression in human HT-29 cells at IC50 after 48 hrs by cDNA microarray technique relative to control. In short, it runs like this:
as §1

Assay [24] deals with HT-29. The assay is described as follows: Down regulation of CARHSP1 gene expression in human HT-29 cells at IC50 after 48 hrs by cDNA microarray technique relative to control. Summed up: as §2
Assay [25] has as its system HT-29. The assay is described as follows: Down regulation of DKFZp451J0118 gene expression in human HT-29 cells at IC50 after 48 hrs by cDNA microarray technique relative to control. Summed up: as §2
Assay [26] deals with HT-29. The assay is described as follows: Down regulation of SOCS4 gene expression in human HT-29 cells at IC50 after 48 hrs by cDNA microarray technique relative to control.
Assay [27] relates to HT-29. The assay is described as follows: Down regulation of ACCN5 gene expression in human HT-29 cells at IC50 after 48 hrs by cDNA microarray technique relative to control. Summed up:
as §2

Assay [28] deals with HT-29. The assay is described as follows: Down regulation of ZNF482 gene expression in human HT-29 cells at IC50 after 48 hrs by cDNA microarray technique relative to control.
Assay [29] deals with MCF7. The assay is described as follows: Down regulation of FBXL7 gene expression in human MCF7 cells at IC50 after 48 hrs by cDNA microarray technique relative to control. Summed up: as §1
The subject of assay [30] is HT-29. The assay is described as follows: Down regulation of DRD5 gene expression in human HT-29 cells at IC50 after 48 hrs by cDNA microarray technique relative to control. Summed up: as §1
For assay [31], the system named is MCF7. The assay is described as follows: Down regulation of SPINK2 gene expression in human MCF7 cells at IC50 after 48 hrs by cDNA microarray technique relative to control.
The test system of assay [32] is MCF7. The assay is described as follows: Upregulation of ERN1 gene expression in human MCF7 cells at IC50 after 48 hrs by cDNA microarray technique relative to control.

Regarding `COC(CN(c1ccccc1CO)S(=O)(=O)c1ccccc1[N+](=O)[O-])n1cnc2ncnc(Cl)c21` (racemic), the “fold change (FC)” value with MCF7 [1] is -2.17; in the assay with HT-29 [2] it was -2.1; in the assay with MCF7 [3] it was -2.01; in the assay with HT-29 [4], 3.5; in the assay with MCF7 [5], 2.39; with MCF7 [6], -2.17. The “fold change (FC)” value is 2.04 in the assay with MCF7 [7]; -2.58 in the assay on MCF7 [8]; -2.3 with HT-29 [9]; -2.96 in the assay with HT-29 [10]; -2.17 in the assay on MCF7 [11]; -2.28 in the assay on MCF7 [12]. For the same compound, the “fold change (FC)” value with HT-29 [13] is recorded as -2.03; in the assay with MCF7 [14], -2.15; with HT-29 [15], -2.64; in the assay with HT-29 [16] it was -2.22.
For the compound `O=C(OCC1c2ccccc2-c2ccccc21)N1CC(n2cnc3c(Cl)ncnc32)OCc2ccccc21` (racemic), the “fold change (FC)” value in the assay with HT-29 [17] is reported as -3.33; in the assay with MCF7 [18] it was 2.21; in the assay with MCF7 [19], 2.07; with HT-29 [20], -2.14; with HT-29 [21], -2.84; in the assay on HT-29 [22], 2.07. For the same compound, the “fold change (FC)” value is listed as -2 in the assay on HT-29 [23]; -2.12 in the assay with HT-29 [24]; -2.03 in the assay on HT-29 [25]; -2 with HT-29 [26]; -2.98 in the assay on HT-29 [27]; -2.28 in the assay on HT-29 [28]. Besides, the “fold change (FC)” value is listed as -2.86 in the assay on MCF7 [29], -2.3 in the assay with HT-29 [30], -3.01 with MCF7 [31] and 2.81 with MCF7 [32].

The values are drawn from ChEMBL document CHEMBL1821604, “Anticancer activity and cDNA microarray studies of a (RS)-1,2,3,5-tetrahydro-4,1-benzoxazepine-3-yl]-6-chloro-9H-purine, and an acyclic (RS)-O,N-acetalic 6-chloro-7H-purine” (Eur J Med Chem, 2011).
